Experimental data from different studies.
Each line is one published result; the experiments were not run side by side. pEC50, pIC50: −log10 of the molar value.
Observed: cell growth or viability

C#Cc1nc(C2=C(C)C(OC(=O)CCC)/C(=N/OC(=O)CCC)C2)cs1 (centres unmarked)  CC50 (U2OS): 5.95 µM
C[C@@H]1CC[C@@H]([C@](C)(O)Cn2cnc3ccccc32)[C@H](OCc2ccccc2)C1  inhibition (HeLa; MTT; 30 µM; 72 h): 89%
Cc1c(C(=O)O)ccc2c3n(nc12)[C@@H]1[C@H](C3)N(CC2CC2)[C@@]2(C(=O)Nc3cc(Cl)ccc32)[C@H]1c1cccc(Cl)c1F  GI50 (U2OS; resazurin): > 2 µM
COc1ccc(COC[C@@](O)(CNCc2ccc(F)cc2)[C@@H]2CC[C@@H](C)C[C@H]2OCc2ccc(OC)cc2)cc1  inhibition (HeLa; MTT; 10 µM; 72 h): 95%
CCN1[C@@H](C(=O)NC23CCC(C(=O)O)(CC2)CC3)[C@H](c2cccc(Cl)c2F)[C@]2(C(=O)Nc3cc(Cl)ccc32)C12CCCCC2  GI50 (U2OS; resazurin; 72 h): 0.703 µM
C[C@@H]1CC[C@@H]([C@@](O)(CNCc2ccccc2)COCc2ccc(F)cc2)[C@H](OCc2ccc(F)cc2)C1  inhibition (HeLa; MTT; 10 µM; 72 h): 96%
Cc1nc(N(C)c2ccc3c(c2)/C(=C/c2ccccc2Cl)C(=O)N3C)c2ccccc2n1  pIC50 (H22; MTT): 5.05
O=C(C=Cc1ccccc1)Nc1cccc(-c2ccnc(N3CCOCC3)c2)c1  inhibition (HeLa; MTT; 5 µM): 28.4%
C=C(COCc1ccccc1)[C@@H]1CC[C@@H](C)C[C@H]1OCc1ccccc1  inhibition (HeLa; MTT; 10 µM; 72 h): 40.4%
O=C(C=Cc1ccccc1)Nc1cc(-c2ccnc(N3CCOCC3)c2)ccn1  inhibition (HeLa; MTT; 5 µM): 74%
C=CC(=O)NC1CCN(c2ncc3ncnc(Nc4ccc(Oc5ccc6c(c5)ncn6C)c(C)c4)c3n2)CC1  pEC50 (LS-411N): 7.93
Cc1cc(NC(=O)C=Cc2ccccc2)cc(-c2ccnc(N3CCC(O)CC3)c2)c1  inhibition (HeLa; MTT; 5 µM): 26.6%
Cc1nc(Nc2ccc3c(c2)/C(=C/c2ccccc2Cl)C(=O)N3)c2ccccc2n1  pIC50 (H22; MTT): 5.67
COc1ccc(CNC[C@](O)(COCc2ccc(OC)cc2)[C@@H]2CC[C@@H](C)C[C@H]2OCc2ccc(OC)cc2)cc1  inhibition (HeLa; MTT; 10 µM; 72 h): 96.9%
O=C(/C=C/c1ccc(F)cc1)Nc1cc(-c2ccnc(N3CCC(O)CC3)c2)ccn1  inhibition (HeLa; MTT; 5 µM): 81.5%
COc1cc2ncnc(N(C)c3ccc4c(c3)/C(=C/c3cccc(Cl)c3)C(=O)N4C)c2cc1OC  pIC50 (H22; MTT): 5.35
O=C(/C=C/c1cccc(F)c1)Nc1cc(-c2ccnc(N3CCC(O)CC3)c2)ccn1  inhibition (HeLa; MTT; 5 µM): 85%
C=C(COCc1ccc(OC)cc1)[C@@H]1CC[C@@H](C)C[C@H]1OCc1ccc(OC)cc1  inhibition (HeLa; MTT; 10 µM; 72 h): 39.2%
O=C(C=Cc1ccccc1)Nc1cccc(-c2ccnc(N3CCC(O)CC3)c2)c1  inhibition (HeLa; MTT; 5 µM): 55.7%
Cc1nc(Nc2ccc3c(c2)C(C)(C)C(=O)N3C)c2ccccc2n1  pIC50 (H22; MTT): 4.62
